H69AR inhibit – proliferation blockers of H69AR lung cancer cells, primary screen, cell-based, human, 86K library; viability, % at 10 µM; H69AR lung tumor viability, ATP luminescence, 72 h; stronger effect = lower value; AID 598, 2007; actives 6% (n = 85,000);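 active = viability at or below 40%; inactive = viability above 40%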;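 note: multidrug resistant small cell line overexpressing MRP-1 efflux transporter; 100% = mean luminescence of untreated control wells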
Fibroblast inh – antiproliferative effect on LL 47 fibroblasts – human, LL 47 cells, CellTiter-Glo luminescence, primary screen | LL 47 human lung fibroblast viability, ATP luminescence; stronger effect = lower value | viability, % at 10 µM | actives 1.1% (n = 85,000) | AID 719, 2007;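 active = viability at or below 50% in the single dose screen; inactive = viability above 50%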;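 note: compound exposure lasted 72 h before the ATP readout; 100% = median luminescence of untreated cell-only wells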
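Signal: luminescent ATP detection, CellTiter-Glo; assay system: LL 47 human lung fibroblasts; input: 1,150 cells/well; incubation: overnight cell rest, 72 h compound treatment at 37 °C; measure: % viability versus median cells-only luminescence; medium: IMEM growth medium with 15% fetal bovine serum; dosing: compound addition at 0.1% DMSO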
HUVEC inhibit – inhibitors of HUVEC proliferation, primary screen, cell-based, 384-well. actives 1.1% (n = 86,000). CellTiter-Glo luminescence, 72 h; stronger effect = lower value. viability, % at 10 µM (by protocol). AID 648, 2007;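 active = viability at or below 30%; inactive = viability above 30%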;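 note: 100% = median luminescence of DMSO-only cell control wells on each plate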
PTEN del growth – growth suppression of PTEN-null HCT116, primary screen, cell-based, CellTiter-Glo | actives 1.2% (n = 140,000) | HCT116 PTEN-null viability, 60 h; stronger effect = lower value | AID 827, 2007 | viability, % at 10 µM;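 active = viability at or below a set limit, 4 SD under the median of all tested compounds, cut at about 3.7% in these data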;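 note: PTEN knockout HCT116 line with beta catenin targeted HCT116 as companion control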
bCat KO growth – primary screen for growth suppressors in beta-catenin knockout HCT116 cells (colon tumor, human). HCT116 beta-catenin knockout viability, CellTiter-Glo, 60 h; stronger effect = lower value. AID 818, 2007. viability, % at 10 µM. actives 1.5% (n = 140,000);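 active = viability at or under a set limit, the compound median less 4 SD, cut at about 6% in these data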;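 note: 0% = Hyamine 1622 control at 20 µM and 100% = untreated cell control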
Numbers without * were called inactive; · = no result shown. This excerpt belongs to a sample that is enriched for hits.

SMILES	H69AR inhibit	Fibroblast inh	HUVEC inhibit	PTEN del growth	bCat KO growth
O=C1CCCC(=O)N1c1ccc(N2CCN(c3ccc([N+](=O)[O-])cc3)CC2)c([N+](=O)[O-])c1	·	·	·	82	76
COc1cc(NS(=O)(=O)c2ccc(C)cc2)c2ncccc2c1	4.0*	9.1*	19	2.3*	3.6*
CC1CC(C)CN(Cc2nc(N)nc(Nc3ccc4ccccc4c3)n2)C1 (stereo not drawn)	12*	64	50	23	21
CCOC(=O)c1c(NC(=O)Cc2cccs2)sc(C(=O)NC2CCCCC2)c1C	·	·	·	78	76
Cc1nnc(SCC(=O)NC2CCCCC2)n(N)c1=O	·	·	·	103	94
O=C(Nc1ccc(Cl)c(Cl)c1)Nc1ccc(Br)cc1F	·	·	·	4	4.9*
Cc1nn(-c2ccccn2)c2c1-c1nc(N3CCOCC3)ncc1CC2	10*	93	63	68	79
CNc1cccc2c1C(=O)c1ccccc1C2=O	·	·	·	73	83
O=[N+]([O-])c1ccc(Sc2cccc3cccnc23)c([N+](=O)[O-])c1	1.6*	4.2*	50	2.2*	1.6*
CCc1ccc2[nH]c(=O)c(C3C(C#N)=C(N)Oc4c3ccc3cccnc43)cc2c1 (stereo not drawn)	0.8*	70	57	15	13
CCOC(=O)Cn1c(=O)oc2cc(S(=O)(=O)Nc3cc(OCC)ccc3OCC)ccc21	110	97	100	75	76
Cn1c2c(c(=O)n(C)c1=O)C(C(F)(F)F)(C(F)(F)F)N=C(c1ccc(Cl)cc1)N2	·	·	·	4	3.0*
Cc1ccc(-n2c(C)c3c(C)nnc(C)c3c2C)cc1	81	102	87	·	·
COc1ccc(C2OC34CCCCC3C(C#N)(C#N)C2(C#N)C(=N)O4)cc1 (stereo not drawn)	34*	90	96	91	93
Cc1cc2nc(C3CCN(Cc4nnnn4Cc4cccs4)CC3)[nH]c2cc1C	15*	62	64	18	25
CC(C)(C)NC(=O)COC(=O)c1ccccc1OCC(=O)Nc1ccc(Br)cc1	·	·	·	89	87
Cc1ccc(C(NC(=O)N2CCOCC2)C(Cl)Cl)cc1F (stereo not drawn)	·	·	·	93	94
COc1ccc(S(=O)(=O)Nc2ccccc2C)cc1	13*	78	53	38	46
Oc1ccc(Br)cc1-c1cc(-c2ccccc2)n[nH]1	6.3*	71	27*	19	13
CCn1c(/C=C/N(C)c2ccccc2)[n+](CC)c2ccc(Cl)cc21	·	·	·	5	3.8*
CCOC(=O)CSc1nc2cc(OCC)ccc2cc1C#N	31*	102	63	87	92
O=C(Nc1ccc(F)cc1)c1sc(Cl)nc1-c1ccccc1	·	·	·	95	103
Cc1ccc(C(O)(c2ccccc2)c2ccccc2C(C)N(C)C)c(C)c1 (stereo not drawn)	·	·	·	1.8*	3.5*
CN(CCO)c1cc(Sc2nc3ccccc3s2)c2nonc2c1[N+](=O)[O-]	4.3*	30*	75	102	110
CCN(CCC(=O)Nc1cc([N+](=O)[O-])ccc1OC)Cc1ccccc1	·	·	·	73	75
SMILES	H69AR inhibit	Fibroblast inh	HUVEC inhibit	PTEN del growth	bCat KO growth
Cc1ccc2cc(C#N)c(SCc3nnc(-c4ccccc4[N+](=O)[O-])o3)nc2c1	·	·	·	1.2*	1.4*
CCOC(=O)/C(C#N)=C/c1cn(CCOc2ccc(OC)cc2)c2ccccc12	·	·	·	82	89
Cc1cc(C(=O)NCC2CCCO2)n(-c2ccccc2)n1 (stereo not drawn)	94	100	97	97	96
CCCCC(CC)C(=O)NCc1ccc(F)cc1 (stereo not drawn)	·	·	·	88	79
O=[N+]([O-])c1ccc(/C=N/Nc2nc(-c3ccccc3)c3cc(Br)ccc3n2)o1	·	·	·	1.4*	1.7*
O=C(Oc1ccccc1/C=C\C(=O)c1cc2ccccc2o1)c1ccccc1	·	·	·	2.4*	2.3*
COC(=O)C1=C(N)Oc2cc(C)n(CCN3CCOCC3)c(=O)c2C1c1cccnc1 (stereo not drawn)	89	100	94	107	101
COc1ccc(-c2cc(-c3c(O)c(OC)c4occc4c3OC)[nH]n2)cc1OC	26*	63	78	24	20
Cn1c(C(=O)N2CCN(Cc3ccc4c(c3)OCO4)CC2)cc2c(=O)n(C)c3ccccc3c21	38*	92	82	36	33
CC(=O)Nc1ccc(N2CCc3c(C)c(C#N)c4nc5ccccc5n4c32)cc1	·	·	·	76	89
CN1c2ccccc2C(C)(C)C12CC(c1ccc(Cl)c(S(=O)(=O)N3CCCC3)c1)=NO2 (stereo not drawn)	·	·	·	82	73
CCOC(=O)C1CCN(c2ccc(C(N)=O)cc2[N+](=O)[O-])CC1	·	·	·	97	91
Cc1cc(=O)n2nc(N3CCC(C(=O)NCCC4=CCCCC4)CC3)sc2n1	103	95	97	·	·
COc1ccc2nc(Sc3c([N+](=O)[O-])nc(C)n3Cc3ccccc3)[nH]c2c1	·	·	·	1.7*	4.6*
CCCOc1ccc(C(=O)NNC(=S)NC(=O)CC)cc1	·	·	·	6	5.5*
Brc1cc(Br)c2ncnc(N3CCCCC3)c2c1	1.7*	16*	8.9*	10	5.8*
COc1ccccc1NC(=O)CSCc1nc2ccccc2[nH]1	·	·	·	86	87
COc1ccccc1-n1cnc(N)c1C(C)=O	88	98	96	103	113
CCOc1ccc(NC(=O)CN2CCN(CC(=O)c3ccc(OCC)cc3)CC2)cc1	86	91	98	102	84
Cc1[nH]nc2c1C(c1ccc(-c3ccc(Cl)cc3)o1)C(C#N)=C(N)O2 (stereo not drawn)	·	·	·	0.7*	1.3*
CC(C)c1cccc(C(C)C)c1NC(=O)Cn1c(=O)cnc2ccccc21	·	·	·	88	78
CC(NC(=O)Cc1ccccc1[N+](=O)[O-])c1ccccc1 (stereo not drawn)	·	·	·	91	91
CC(=O)N1N=C(c2ccc(C)o2)CC1c1ccc(Br)cc1 (stereo not drawn)	·	·	·	97	102
COC(=O)c1ccccc1S(=O)(=O)N1Cc2cc([N+](=O)[O-])ccc2Oc2ccccc21	73	88	92	89	92
O=c1c2c([nH]c3ccc(Br)cc13)CCCC2	68	94	102	·	·
CC1CC(C)CN(C(=O)Cn2c(-c3nonc3N)nc3ccccc32)C1 (stereo not drawn)	60	108	96	85	86
O=C(CCCn1c(=O)c2sccc2n(Cc2ccc(F)cc2)c1=O)NCc1ccco1	22*	96	69	58	61
COc1ccc(CCn2c(N3CCN(C)CC3)nc3c2c(=O)[nH]c(=O)n3C)cc1	88	98	92	99	98
Cc1ccc(SCC(=O)N2CCOCC2)cc1	·	·	·	99	91

Screening results deposited in PubChem by SRMLSC.
